Test [1] has as its system ATH-8 cell line. In words: Compound was evaluated for cytotoxicity by HIV cytopathic effect assay performed with ATH8 cells at a concentration of 1(uM). It counts as functional, Homo sapiens. In outline:
(§1)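 Uninfected control ATH8 cells (2×10^5) were polybrene-treated and cultured in 2 mL IL-2-containing medium with or without compound at 37 °C in 5% CO2. Viable cells were counted by trypan blue exclusion on a hemocytometer at days 5–7. % cytotoxicity = 100 × [1 − (viable cells with nucleoside ÷ viable cells cultured alone)].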
On the technique in general: Damage to the host cells serves as the signal in cytopathic effect assays.

Test [2] has as its system ATH-8 cell line. In words: (§2) Compound was evaluated for cytotoxicity by HIV cytopathic effect assay performed with ATH8 cells at a concentration of 10(uM). Format: functional, Homo sapiens. The procedure, abridged: as §1
For test [3], the system named is ATH-8 cell line. In words: Compound was evaluated for cytotoxicity by HIV cytopathic effect assay performed with ATH8 cells at a concentration of 100(uM). Format: functional, Homo sapiens. The procedure, abridged: as §1
Test [4] has as its system ATH-8 cell line. In words: Compound was evaluated for cytotoxicity by HIV cytopathic effect assay performed with ATH8 cells at a concentration of 200(uM). Format: functional, Homo sapiens. In outline: as §1
In test [5] the test system is ATH-8 cell line. In words: Compound was evaluated for cytotoxicity by HIV cytopathic effect assay performed with ATH8 cells at a concentration of 5(uM). Format: functional, Homo sapiens. In outline: as §1
The test system of test [6] is ATH-8 cell line. In words: Compound was evaluated for cytotoxicity by HIV cytopathic effect assay performed with ATH8 cells at a concentration of 50(uM). Format: functional, Homo sapiens. The procedure, abridged:
as §1

The nature of test [7]: Compound was evaluated for the protective effect against HTLV-III/LAV (HIV) pathogenesis at a concentration of 1(uM). It counts as functional. The procedure, abridged:
(§3)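 ATH8 cells (2×10^5) were polybrene-treated, then exposed to HTLV-IIIB (2000 virus particles/cell) for 45 min. They were resuspended in 2 mL IL-2-containing medium with or without compound and incubated at 37 °C in 5% CO2. Viable cells were counted by trypan blue exclusion on days 5–7. % protection compared infected treated, infected untreated, and uninfected cells.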

Test [8] is described as follows: Compound was evaluated for the protective effect against HTLV-III/LAV (HIV) pathogenesis at a concentration of 10(uM). Format: functional. In outline: as §3
Test [9] in a line: Compound was evaluated for the protective effect against HTLV-III/LAV (HIV) pathogenesis at a concentration of 100(uM). Format: functional. In outline: as §3
Test [10] can be described thus: Compound was evaluated for the protective effect against HTLV-III/LAV (HIV) pathogenesis at a concentration of 200(uM). It counts as functional. The procedure, abridged:
as §3

A short description of test [11]: Compound was evaluated for the protective effect against HTLV-III/LAV (HIV) pathogenesis at a concentration of 50(uM). Format: functional. The procedure, abridged: as §3
A short description of test [12]: Compound was evaluated for the protective effect against HTLV-III/LAV (HIV) pathogenesis at a concentration of 5(uM). It counts as functional. The procedure, abridged:
as §3

The test system of test [13] is ATH-8 cell line. In words: Compound was evaluated for cytotoxicity by HIV cytopathic effect assay performed with ATH8 cells at a concentration of 0.05(uM). Format: functional, Homo sapiens. The procedure, abridged: as §1
Test [14] deals with ATH-8 cell line. In words: Compound was evaluated for cytotoxicity by HIV cytopathic effect assay performed with ATH8 cells at a concentration of 0.5(uM). It counts as functional, Homo sapiens. The procedure, abridged:
as §1

A short description of test [15]: Compound was evaluated for the protective effect against HTLV-III/LAV (HIV) pathogenesis at a concentration of 0.05(uM). It counts as functional. The procedure, abridged: as §3
A short description of test [16]: Compound was evaluated for the protective effect against HTLV-III/LAV (HIV) pathogenesis at a concentration of 0.5(uM). Format: functional. In outline:
as §3

Test [17] concerns ATH-8 cell line. In words: Compound was evaluated for cytotoxicity by HIV cytopathic effect assay performed with ATH8 cells at a concentration of 2(uM). It counts as functional, Homo sapiens. The procedure, abridged: as §1
Test [18] can be described thus: Compound was evaluated for the protective effect against HTLV-III/LAV (HIV) pathogenesis at a concentration of 2(uM). Format: functional. In outline: as §3
Test [19] relates to ATH-8 cell line. In words: Compound was evaluated for cytotoxicity by HIV cytopathic effect assay performed with ATH8 cells at a concentration of 30(uM). Format: functional, Homo sapiens. The procedure, abridged:
as §1

Test [20] is described as follows: Compound was evaluated for the protective effect against HTLV-III/LAV (HIV) pathogenesis at a concentration of 30(uM). It counts as functional. In outline:
as §3

The subject of test [21] is ATH-8 cell line. Described as §2. It counts as functional. The procedure, abridged: as §1
Test [22] has as its system ATH-8 cell line. In words: Compound was evaluated for cytotoxicity by HIV cytopathic effect assay performed with ATH8 cells at a concentration of 1000(uM). It counts as functional, Homo sapiens. The procedure, abridged:
as §1

Test [23] has as its system ATH-8 cell line. In words: Compound was evaluated for cytotoxicity by HIV cytopathic effect assay performed with ATH8 cells at a concentration of 2000(uM). Format: functional, Homo sapiens. In outline:
as §1

Test [24] concerns ATH-8 cell line. In words: Compound was evaluated for cytotoxicity by HIV cytopathic effect assay performed with ATH8 cells at a concentration of 500(uM). It counts as functional, Homo sapiens. The procedure, abridged: as §1
The nature of test [25]: Compound was evaluated for the protective effect against HTLV-III/LAV (HIV) pathogenesis at a concentration of 1000(uM). It counts as functional. In outline: as §3
Test [26] can be described thus: Compound was evaluated for the protective effect against HTLV-III/LAV (HIV) pathogenesis at a concentration of 2000(uM). Format: functional. In outline:
as §3

Test [27] is described as follows: Compound was evaluated for the protective effect against HTLV-III/LAV (HIV) pathogenesis at a concentration of 500(uM). Format: functional. The procedure, abridged:
as §3

Turning to `Nc1ncnc2c1ncn2C1CCC(COP(=O)([O-])[O-])O1.[Na+].[Na+]` (stereo unspecified), the Cytotoxicity in the test with ATH-8 cell line [1] worked out at 2%; in the test on ATH-8 cell line [2] it was 6%; in the test on ATH-8 cell line [3], 0%; with ATH-8 cell line [4], 5%; in the test with ATH-8 cell line [5], 10%; with ATH-8 cell line [6] it was 4%. Besides, the Protective effect turned out to be 25% in test [7]; 100% in test [8]; 100% in [9]; 100% in test [10]; 83% in test [11]; 91% in test [12].

Regarding `Nc1ncn(C2CCC(CO)O2)c(=O)n1` (stereo unspecified), the Cytotoxicity with ATH-8 cell line [1] is 13%; in the test with ATH-8 cell line [2], 19%; with ATH-8 cell line [6], 62%. The figures for the Protective effect in test [7], in test [8] and in [11] were 16%, 58% and 38%, respectively.

In the case of `Nc1ccn([C@H]2CC[C@@H](CO)O2)c(=O)n1` [ZALCITABINE], the Cytotoxicity is 0% with ATH-8 cell line [13], 0% in the test on ATH-8 cell line [14], 0% in the test on ATH-8 cell line [5] and 30% in the test on ATH-8 cell line [6]. Besides, the Protective effect in test [15] was 18%; in test [11], 77%; in test [16], 97%; in test [12] it was 100%.

As for `Cc1cn(C2CCC(CO)O2)c(=O)nc1N` (stereo unspecified), the Cytotoxicity in the test on ATH-8 cell line [2] came out at 27%; in the test on ATH-8 cell line [3], 44%; in the test on ATH-8 cell line [17], 23%. For the same compound, the Protective effect in [8] was 7%; in test [9] it was 3%; in [18], 2%.

As for `Nc1nc(=O)n(C2CCC(CO)O2)cc1Br` (stereo unspecified), the Cytotoxicity with ATH-8 cell line [1] came out at 14%; in the test on ATH-8 cell line [2], 14%; with ATH-8 cell line [4], 0%; with ATH-8 cell line [19], 2%. Also, the Protective effect in [7] came to 6%; in [8] it was 8%; in test [10] it was 0%; in [20] it was 5%.

As for `Cc1cn(C2CCC(COP(=O)([O-])[O-])O2)c(=O)[nH]c1=O.[Na+].[Na+]` (stereo unspecified), the Cytotoxicity is 9% in the test on ATH-8 cell line [2], 10% in the test on ATH-8 cell line [4] and 9% in the test with ATH-8 cell line [6]. The Protective effect in test [8] was 7%; in test [10], 15%; in [11] it was 18%.

With `N.N.Nc1ccn(C2CCC(COP(=O)(O)O)O2)c(=O)n1` (stereo unspecified), the results for the Cytotoxicity in the test on ATH-8 cell line [14], in the test on ATH-8 cell line [2] and in the test on ATH-8 cell line [17] were 0%, 0% and 7%, respectively. Moreover, the Protective effect in test [8] was determined as 74%; in test [18], 9%; in test [16] it was 13%.

Turning to `Nc1ncnc2c1ncn2[C@H]1CC[C@@H](CO)O1`, the Cytotoxicity was 0% with ATH-8 cell line [1]; 0% in the test with ATH-8 cell line [2]; 0% in the test with ATH-8 cell line [3]; 0% in the test with ATH-8 cell line [4]; 6% in the test on ATH-8 cell line [5]; 0% in the test on ATH-8 cell line [6]. Moreover, the Protective effect stood at 42% in test [7]; 100% in [8]; 100% in test [9]; 100% in [10]; 100% in test [11]; 98% in test [12].

On to `Cc1cn([C@H]2C=C[C@@H](CO)O2)c(=O)[nH]c1=O` [STAVUDINE], for which the Cytotoxicity in the test on ATH-8 cell line [21] came to 8%; in the test with ATH-8 cell line [3], 13%; with ATH-8 cell line [22], 40%; with ATH-8 cell line [4], 6%; in the test with ATH-8 cell line [23] it was 53%; in the test with ATH-8 cell line [6], 8%. In addition, in the test on ATH-8 cell line [24], the Cytotoxicity was found to be 30%. Besides, the Protective effect in test [8] was 3%; in test [9] it was 19%; in test [25] it was 46%; in test [10], 77%; in test [26], 43%; in test [11], 9%. Also, the Protective effect in test [27] was found to be 68%.

With `Nc1nc(=O)n([C@@H]2CC[C@H](CO)O2)cc1F`, the Cytotoxicity in the test on ATH-8 cell line [13] is reported as 5%; in the test with ATH-8 cell line [14], 0%; in the test on ATH-8 cell line [5] it was 0%; in the test with ATH-8 cell line [6] it was 9%. Further, the Protective effect in test [15] stood at 5%; in test [11] it was 88%; in test [16] it was 100%; in test [12] it was 100%.
